Source: PubChem BioAssay
A selection: hits, their analogues and other compounds. The true share with any hit is near 2.7%.
NadD inh = inhibitors of S. aureus NadD, primary screen, biochemical, colorimetric, uHTS; inhibition, % at 20 µM; AID 602399, 2012; 360,000 tested, 0.78% active; purified NadD enzyme, colorimetric absorbance read-out; in the data active means inhibition above about 26%
TPT1 inhibitor = Candida albicans TPT1 enzyme inhibitors, primary screen, biochemical, fluorescence polarization; tRNA 2'-phosphotransferase TPT1 (Candida albicans SC5314); AID 1962, 2009; recombinant caTPT1, FP RNA substrate dephosphorylation; 300,000 tested, 0.81% active; inhibition, % at 5 µM;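 active means inhibition above the mean of all tested compounds plus 3 SD, set per screening campaign, cut at about 24% in these data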
PP1 counter = PP1-alpha phosphatase inhibitors, primary screen, counter-screen for PP5 inhibitor project, biochemical, fluorescence, OMFP substrate, single point | Serine/threonine-protein phosphatase PP1-alpha catalytic subunit (Homo sapiens), P62136 | purified PP1alpha | inhibition, % at 6.7 µM | 320,000 tested, 0.9% active | AID 2235, 2010;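 active means inhibition above the mean inhibition of all tested compounds plus 3 SD, computed separately for each screening campaign, cut at about 15% in these data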
Target sequence (P62136 whole entry, looked up): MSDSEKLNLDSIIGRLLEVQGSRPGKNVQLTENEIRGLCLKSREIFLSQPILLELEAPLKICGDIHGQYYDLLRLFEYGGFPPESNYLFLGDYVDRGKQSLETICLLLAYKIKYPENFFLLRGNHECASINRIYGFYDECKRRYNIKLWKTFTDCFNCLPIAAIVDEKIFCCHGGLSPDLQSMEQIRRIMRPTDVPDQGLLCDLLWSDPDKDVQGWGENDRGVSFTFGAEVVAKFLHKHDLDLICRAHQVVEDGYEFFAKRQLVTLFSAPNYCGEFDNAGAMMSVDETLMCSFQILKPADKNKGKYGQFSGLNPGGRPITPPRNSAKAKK
HNF4A DNA FP = change in binding of human HNF4A to DNA, primary screen, biochemical, fluorescence polarization, FITC-DNA; Hepatocyte nuclear factor 4-alpha (Homo sapiens), P41235; 1 h; activity change, % at 10 µM; 360,000 tested, 0.3% active; in the data active means activity change above about 30%, passing the limit was not always enough
CSN deneddyl inh = inhibitors of CSN-mediated cullin deneddylation, primary screen, biochemical, fluorescence polarization, uHTS. COP9 signalosome complex subunit 5 (Homo sapiens), Q92905. Purified CSN, SCF-Nedd8-OG deneddylation. inhibition, % at 12.5 µM. 360,000 tested, 0.38% active;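 active means pattern-corrected inhibition above about 35%, with an unprinted fluorescence ratio check between 0.5 and 1.5, limit read from the data, passing the limit was not always enough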
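Detection – fluorescence polarization · System – HEK293T-derived human Csn5 enzyme · Controls – substrate-only high control, full reaction low control · Timing – 90 min, room temperature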
Rpn11 block = Rpn11 (PSMD14) deubiquitinase inhibitors, primary screen, biochemical, fluorescence polarization, uHTS | 26S proteasome non-ATPase regulatory subunit 14 (Homo sapiens), O00487 | human 26S proteasome, Ub4-pepOG fluorescence polarization; 20S core pre-blocked with epoxomicin | inhibition, % at 20 µM | 360,000 tested, 0.59% active;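 active means inhibition at 20 µM, scaled to each plate's controls, above about 33%, limit read from the data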
Large screens that a line does not name were inactive.

N#CCC(=O)Nc1ccc(C(=O)NCCC(c2ccccc2)c2ccccc2)cc1	PP1 counter 16.0
Cc1noc(C)c1-c1csc(N2CCC(C(N)=O)CC2)n1	none (no result: TPT1 inhibitor, PP1 counter)
Cc1cc(C)c2c(c1)NC(C(=O)O)C1CC=CC21 (centres undefined)	none
CN(C)c1ccc(C=c2c3ccccc3n3c2cc(-c2ccccc2)[n+]3C)cc1	HNF4A DNA FP 74.2, Rpn11 block 46.5 (no result: TPT1 inhibitor, PP1 counter)
CCc1nnc(NC(=O)c2ccc3ccccc3n2)s1	none
Cc1ccc(C(=O)C2=C(O)C(=O)N(Cc3cccnc3)C2c2cccc(Oc3ccccc3)c2)o1 (centres undefined)	PP1 counter 44.8 (no result: NadD inh, HNF4A DNA FP, CSN deneddyl inh, Rpn11 block)
COc1ccc(-c2csc3nc(-c4ccc(C)cc4)oc(=O)c23)cc1OC	HNF4A DNA FP 47.6
O=C(Nc1ccccc1C(=O)NCCc1ccc(O)cc1)c1ccco1	none
CCCOc1ccc(C2C(C(=O)c3ccc(C)o3)=C(O)C(=O)N2Cc2ccco2)cc1OCC (centres undefined)	PP1 counter 35.3
COc1cc(/C=C2\C(=N)N3N=C(S(C)(=O)=O)SC3=NC2=O)cc(OC)c1OCCOc1ccc(C)cc1	NadD inh 30.3
CN=C1NC(C)(C)C2CCC(C)(CC2)S1	none (no result: TPT1 inhibitor, PP1 counter)
Cc1ccc(NC(=O)C2CC(=O)N(c3ccccc3Cl)C2)cc1S(=O)(=O)N1CCOCC1 (centres undefined)	none (no result: TPT1 inhibitor, PP1 counter)
Cn1c(=O)n(C)c2cc(NC(=O)CSc3nc4ccccc4c(=O)[nH]3)ccc21	none
Cc1cc(C)n(C(C)CC(=O)Nc2ccc3c(c2)OCCO3)n1 (centres undefined)	none
COc1ccccc1Nc1nn2c(=O)c3ccc(C(=O)NCc4cccnc4)cc3nc2s1	HNF4A DNA FP 90, CSN deneddyl inh 84
Cc1c(OC(C)C(=O)NCCN2CCOCC2)ccc2c3c(c(=O)oc12)CCCC3 (centres undefined)	CSN deneddyl inh 41.3
COCC(=O)N1CCC(Oc2ccc(C(=O)NCCCC3CCCC3)cc2)CC1	none (no result: TPT1 inhibitor, PP1 counter)
Cc1ccccc1NC(=O)CSc1nnc(Cc2ccccc2)c(=O)n1N	none
CCOc1ccc(/C=C2/C(=O)N(c3ccc(OC)cc3)C(=S)N2CC(=O)OC)cc1OCC	HNF4A DNA FP 46.8 (not shown: Rpn11 block)
Cc1cc(C(=O)Cn2nc(C(=O)O)c3ccccc3c2=O)c(C)n1-c1ccc(OC(F)F)cc1	PP1 counter 16.0
CCCCN(C)S(=O)(=O)c1cc2c3c(c1)CCC(=O)N3CCC2	none
Cn1c(=O)c2c(nc(CN3CCN(c4ccc(F)cc4)CC3)n2CCN2CCOCC2)n(C)c1=O	HNF4A DNA FP 75
NC(=O)c1ccsc1NC(=O)c1ccc(S(=O)(=O)N2CCCc3ccccc32)cc1	none
CC(C)C(NC(=O)c1ccc(F)cc1)C(=O)N1CCN(c2ccccn2)CC1 (centres undefined)	none (no result: TPT1 inhibitor, PP1 counter)
CC1CCc2c(sc3nc(C(C)(C)C)nc(N4CCN(C(=O)CCl)CC4)c23)C1 (centres undefined)	none
Cn1c(N)c(C(=O)COC(=O)c2cc(-c3ccco3)nc3ccccc23)c(=O)n(Cc2ccccc2)c1=O	PP1 counter 30 (no result: NadD inh, HNF4A DNA FP, CSN deneddyl inh, Rpn11 block)
N#CC1=C(N)SC(N)=C(C#N)C1CCC1CCCCC1	TPT1 inhibitor 110.1 (no result: NadD inh, HNF4A DNA FP, CSN deneddyl inh, Rpn11 block)
CCN(CC)S(=O)(=O)c1ccc2c(c1)nc(CCC(=O)Nc1ccc3c(c1)OCO3)n2CC	PP1 counter 15
COc1cccc(C2C(C(=O)c3cc4ccccc4o3)=C(O)C(=O)N2c2cc(C)on2)c1 (centres undefined)	PP1 counter 25
CC(C)CN1CCN(C(=O)CCc2nnc(Cc3c[nH]c4ccccc34)o2)[C@@H](C)C1=O	none (no result: TPT1 inhibitor, PP1 counter)
Cc1cc(C)cc(Cn2c3ccc(NC(=O)NCc4ccc(F)cc4)cc3c(=O)n2C)c1	none (no result: TPT1 inhibitor, PP1 counter)
Nc1cc(Cl)ccc1C(=O)OCC(=O)NCc1cccs1	none (no result: TPT1 inhibitor, PP1 counter)
FC(F)(F)C1=Nc2cccc3cccc(c23)N1	NadD inh 72 (no result: TPT1 inhibitor, PP1 counter)
COc1ccc(Nc2nc(Cl)c(C=O)s2)cc1	HNF4A DNA FP 87.9, CSN deneddyl inh 40.7 (not shown: Rpn11 block)
N=C1/C(=C/c2ccc(OCc3ccccc3F)cc2)C(=O)N=C2SC(CC(=O)N3CCOCC3)=NN12	NadD inh 33.2
COc1ccccc1CNC(=O)CCN=C1NS(=O)(=O)c2ccccc21	none (no result: TPT1 inhibitor)
Cc1ccccc1/C=N/Nc1nc2ccccc2[nH]1	none
